# A selection: hits, their analogues and other compounds. The true share with any hit is near 5.2%.
# M18AAP inhibitor: blocks P. falciparum M18 aspartyl aminopeptidase; 290,000 compounds, 1.2% hits; recombinant PfM18AAP, H-Glu-NHMec fluorogenic cleavage; inhibition, % at 7.35 µM;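 active = inhibition above the campaign mean inhibition over all tested compounds plus 3 SD, cut at about 28% in these data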;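 also: 0% = plate median of test compound wells and 100% = 2 mM ZnCl2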
# HCV NS3 hel inh: HCV NS3 helicase inhibition. NS3 helicase DNA unwinding, Cy5 molecular beacon fluorescence. 290,000 compounds, 0.56% hits. inhibition, % at 10.9 µM;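 active = inhibition above the mean of all tested compounds plus 3 SD, set per campaign, cut at about 35% in these data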;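 also: 0% = DMSO wells and 100% = thioflavine S control wells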
#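 System: Hepatitis C virus NS3 helicase domain fragment enzyme | Reagent: Annealed dual-labelled DNA beacon duplex, ATP-started | Compound dosing: 10.9 µM single point, 0.8% DMSO | Incubation: 1 h reaction at 25 °C, ATP-initiated | Technique: Cy5 fluorescence | Evaluation: Percent inhibition from t60/t0 fluorescence ratio | Benchmarks: Low DMSO, high thioflavine S at 110 µM | Replication: Singlicate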
# core dimer inh: HCV core protein dimerization inhibition. inhibition, % at 5 µM. AID 1899. 300,000 compounds, 0.33% hits. TR-FRET GST/Flag-core106 dimerization, 1536-well;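 active = inhibition above the mean of all tested compounds plus 3 SD, set per screening campaign, cut at about 45% in these data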
#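 Test system: GST/Flag-tagged HCV core106 proteins; Medium: KF-containing HEPES buffer, pH 7.45, DTT, CHAPS, BSA; Times: compound-protein-antibody incubation 4 h at 22.5 °C; Detection: TR-FRET 671 and 617 nm emission; Benchmarks: wells lacking GST-core106 and wells with excess unlabelled core106.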
# ALR H2O2 inh: inhibitors of human sulfhydryl oxidase ALR. P55789. purified ALR, DTT oxidation, H2O2 HRP-luminol luminescence. inhibition, % (concentration not given with the values). 290,000 compounds, 3.8% hits. AID 485317;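 active = mean replicate inhibition above about 79%, with every replicate also reaching it, limit read from the data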
# EBNA-1 inh: blocks EBNA-1 binding to DNA; EBNA-1 DNA binding, fluorescence polarization; inhibition, % at 14.8 µM; 300,000 compounds, 0.34% hits; in the data active = inhibition above about 28%
# ZTA counter: ZTA (EBV) inhibition in EBNA-1 counter-screen. 320,000 compounds, 0.15% hits. AID 2234. P03206. ZTA-DNA binding, fluorescence polarization. inhibition, % at 11 µM; in the data active = inhibition above about 33%
# Target sequence (P03206 whole entry, looked up): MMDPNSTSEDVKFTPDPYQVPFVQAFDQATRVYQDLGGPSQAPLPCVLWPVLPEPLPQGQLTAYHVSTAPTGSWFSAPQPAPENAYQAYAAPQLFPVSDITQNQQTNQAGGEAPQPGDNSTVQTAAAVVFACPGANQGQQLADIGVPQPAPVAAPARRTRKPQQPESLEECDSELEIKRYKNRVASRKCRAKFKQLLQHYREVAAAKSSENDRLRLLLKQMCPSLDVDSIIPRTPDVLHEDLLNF
# The depositor's hits bear a star; x = no result given.
SMILES,M18AAP inhibitor,HCV NS3 hel inh,core dimer inh,ALR H2O2 inh,EBNA-1 inh,ZTA counter
Cc1ccccc1CN1CCN(C(C)C(=O)NNC(=O)c2ccc(F)cc2)CC1 (stereo not given),x,x,x,1,x,2
Cc1cccc(S(=O)(=O)Nc2nc3ccccc3nc2Nc2cccc(C(=O)O)c2)c1,4,-11,9,98*,17,15
Clc1ccc2c(NNc3ccccc3Cl)ccnc2c1,0,6,2,0,6,-2
COC(=O)c1ccccc1NC(=O)CSc1n[nH]c(C)n1,30*,18,2,-3,4,2
CC1(NC(=O)NCCCCCCNC(=O)NC2(C)CCS(=O)(=O)C2)CCS(=O)(=O)C1 (stereo not given),0,6,-5,0,3,-11
Cn1ccnc1SCC(=O)Nc1ccccc1,8,-3,-4,99*,4,0
CCOc1ccc(Cc2n[nH]c(=S)n2Cc2ccccc2)cc1,8,10,-3,95*,0,-4
O=C(O)C1Cc2ccccc2CN1S(=O)(=O)c1ccc2ccccc2c1 (stereo not given),0,4,18,95*,12,8
N#Cc1c(-c2ccccc2)nc(SCC(=O)Nc2ccccc2F)[nH]c1=O,8,20,4,99*,5,2
CCN(CC)c1ccc(C(=O)N/N=C(\C)c2cccnc2)cc1,-41,2,-6,25,1,-6
Cc1ccc(C(=O)CC(C(=O)O)c2cn(CCC#N)c3ccccc23)cc1 (stereo not given),2,8,3,96*,-15,-15
CCOC(=O)c1ccc(NC(=O)C2CCCN(S(=O)(=O)c3cnc[nH]3)C2)cc1 (stereo not given),7,3,2,95*,-7,3
O=S(=O)(NCc1ccccc1)c1ccc(NC(=S)NCc2ccco2)cc1,1,-1,4,-13,3,-14
COc1cc(/C=C2\N=C3CCCCCN3C2=O)ccc1O,15,14,-14,99*,0,0
COc1ccc(N2CC(C(=O)Nc3ccccc3C(=O)NCc3ccco3)CC2=O)cc1 (stereo not given),2,2,3,x,-8,14
O=C(NCc1cccs1)C1CCN(S(=O)(=O)c2cccc3cccnc23)CC1,x,x,7,95*,5,3
NNC(=O)c1cc2cc(OC(F)(F)F)ccc2[nH]1,-2,12,1,x,-14,-9
CCn1cc(SCC(=O)Nc2cc(C)on2)c2ccccc21,-1,8,-8,95*,5,-4
O=C(N/N=C/c1cccc(O)c1)c1csc2ccccc12,-9,4,-3,33,-8,-16
CC(=O)Oc1cccc(/C=c2\sc3nc(-c4ccco4)nn3c2=O)c1,-16,24,7,-5,4,4
O=C(O)CCc1ccc(-c2ccc(Br)cc2)n1-c1ccc(O)cc1,2,32,x,58,x,x
Cc1cc(SCC(=O)c2cccc([N+](=O)[O-])c2)nc(=O)[nH]1,10,19,71*,49,-7,-19
COc1ccc(NCc2nc3ccccc3n2C)cc1,6,7,-3,98*,9,-14
CNC(=S)NNC(=O)c1sc2cc(C(F)(F)F)cnc2c1-c1cccnc1,13,-5,-5,88*,-1,-1
Clc1ccccc1CSc1nnc(-c2ccccn2)n1Cc1ccco1,-57,0,6,92*,-1,-19
SMILES,M18AAP inhibitor,HCV NS3 hel inh,core dimer inh,ALR H2O2 inh,EBNA-1 inh,ZTA counter
COc1ccccc1-c1cc(C(F)(F)F)nc(S(=O)(=O)CCCC(=O)NC(C)C)n1,1,0,3,8,5,9
Cc1ccc(NC(=O)CSc2nc(=O)n(CCCN3CCOCC3)c3c2CCCC3)cc1,x,x,-3,98*,3,11
NC(=O)c1ccc(NC(=O)CSc2cn(CC(=O)N3CCOCC3)c3ccccc23)cc1,-6,-1,-2,99*,-10,-15
CC1CCCCN1C(=O)CN1C(=O)c2ccccc2S1(=O)=O (stereo not given),x,x,-1,-3,-1,-18
Cc1cc(C)c(C(=O)COC(=O)c2cc([N+](=O)[O-])ccc2N2CCOCC2)cc1C,x,x,7,3,0,7
COCCCNC(=S)N/N=C/c1ccc(N(C)C)cc1,3,2,-13,98*,-15,-5
O=C(c1ccc(COc2ccc(Cl)cc2Cl)o1)N1CCCC1,-3,-7,x,-1,x,x

# Compound activity from PubChem BioAssay.
